Screening results as filed in PubChem.
MITF TRPM1 HTS: MITF TRPM1 promoter activation in melanoma cells; SK-MEL-5 TRPM1-promoter luciferase, 24 h; % of positive control, neutral wells = 0; activation, % at 12.5 µM; actives 0.75% (n = 300,000);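 active = mean activation of at least 80% with every replicate also reaching 80%; inconclusive = mean reaches 80% but some replicate falls short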;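 note: 0% = neutral control wells and 100% = parthenolide positive control wells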
Wnt bcat act: Wnt/beta-catenin pathway activation; Wnt/beta-catenin reporter cell assay, activator, plate reader; activation, % at 9.35 µM; actives 1.2% (n = 300,000); AID 743398; in the data active = activation above about 30%, passing the limit was not always enough; inconclusive = no clear call, values can overlap the other calls;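 note: 0% = neutral control wells and 100% = positive control wells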
Cneo AK release: causes C. neoformans cell lysis | AID 651654 | adenylate kinase release luminescence, 4 h; normalised: neutral wells 0, clomiphene wells 100 | lysis activity, % at 15 µM | actives 0.2% (n = 360,000);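 active = mean lysis activity across replicates of at least 80%, whatever share of replicates individually reach that level; inactive = mean lysis activity below 80%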
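Material: C. neoformans cells; Schedule: 4 h static compound exposure, 37 °C, read 1 h post-reagent; Measured by: adenylate kinase release luminescence; Read-out: signal increase indicating cell lysis; Controls: Clomiphene as positive lysis control.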
esBAF inh: SWI/SNF esBAF complex inhibition; mouse ES cells, Bmi1-luciferase knock-in reporter, 24 h; 100% = twice the neutral-well signal; reporter increase, % at 12.5 µM; actives 2% (n = 350,000); AID 602393; in the data active = activation above about 40%; inconclusive = no clear call, values can overlap the other calls;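 note: 0% = median of the plate's neutral control wells and 100% = double that signal; a rise in the Bmi1 reporter signal indicates esBAF inhibition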
HIV Env fusion: inhibitors of HIV Env-mediated cell fusion. AID 651610. inhibition, % at 12.3 µM. actives 1.1% (n = 360,000). HeLa-JRFL Env/CEM21 cell fusion, luciferase;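 active = mean replicate inhibition score of at least 50 and every replicate individually at or above 50; inconclusive = only one of the two criteria met; inactive = mean below 50 and not all replicates reaching 50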;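 note: 0% = plate neutral controls and 100% = maraviroc near 300 nM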
ERAP1 inh: inhibitors of human ERAP1 aminopeptidase. Q9NZ08. recombinant ERAP1, Leu-AMC fluorescence, 60 min. inhibition, % at 10.7 µM. actives 0.15% (n = 340,000). AID 652197;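 active = mean replicate inhibition of at least 30%, or all replicates individually reaching that 30% level; inactive = mean below 30% and not every replicate reaching it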;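 note: 0% = neutral control wells and 100% = L-leucinethiol positive control wells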
Target sequence (Q9NZ08 whole entry, looked up): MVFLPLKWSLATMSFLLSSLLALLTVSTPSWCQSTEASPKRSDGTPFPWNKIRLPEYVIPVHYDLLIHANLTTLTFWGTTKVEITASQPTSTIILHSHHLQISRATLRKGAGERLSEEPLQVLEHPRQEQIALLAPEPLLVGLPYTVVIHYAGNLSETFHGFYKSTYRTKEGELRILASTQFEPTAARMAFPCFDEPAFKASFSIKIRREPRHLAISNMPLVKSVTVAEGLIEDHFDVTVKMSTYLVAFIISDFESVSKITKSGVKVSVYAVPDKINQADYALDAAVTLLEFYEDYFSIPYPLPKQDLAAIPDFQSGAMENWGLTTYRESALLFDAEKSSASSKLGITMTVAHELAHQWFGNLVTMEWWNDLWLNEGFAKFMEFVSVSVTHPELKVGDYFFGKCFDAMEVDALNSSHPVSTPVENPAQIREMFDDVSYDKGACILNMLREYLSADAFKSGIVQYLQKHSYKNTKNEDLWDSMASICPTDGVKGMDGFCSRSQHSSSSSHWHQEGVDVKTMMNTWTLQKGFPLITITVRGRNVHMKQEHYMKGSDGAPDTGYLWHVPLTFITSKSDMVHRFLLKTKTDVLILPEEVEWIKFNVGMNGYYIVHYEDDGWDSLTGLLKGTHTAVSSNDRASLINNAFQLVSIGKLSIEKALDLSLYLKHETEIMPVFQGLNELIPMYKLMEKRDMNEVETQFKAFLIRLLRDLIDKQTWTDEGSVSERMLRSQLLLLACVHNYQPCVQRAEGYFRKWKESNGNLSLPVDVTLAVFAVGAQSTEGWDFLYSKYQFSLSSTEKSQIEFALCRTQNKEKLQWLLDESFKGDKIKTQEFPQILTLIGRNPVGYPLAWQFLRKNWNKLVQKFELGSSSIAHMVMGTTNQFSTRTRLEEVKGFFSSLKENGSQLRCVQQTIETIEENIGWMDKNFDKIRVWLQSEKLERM
Starred values were filed as active, the others as inactive; ? = inconclusive; · = not tested or not shown; ! = not active in a repeat; [ ] = remark or other dose. An excerpt weighted towards active compounds, which were near 3.5% of everything screened.

SMILES	MITF TRPM1 HTS	Wnt bcat act	Cneo AK release	esBAF inh	HIV Env fusion	ERAP1 inh
O=C1C(=O)N(c2ccccc2)P(=O)(N(CCCl)CCCl)N1c1ccccc1	99*	37*	-3	27	-79	-6
CC=CC(C)=CC(C)C(=O)CC(O)CC1CC(=O)NC(=O)C1 (stereo not drawn)	·	-14	·	·	24	2
CC(C)(O)/C=C/C(=O)C(C)(O)C1C(O)CC2(C)C3CC=C4C(C=C(O)C(=O)C4(C)C)C3(C)C(=O)CC12C (stereo not drawn)	-92	-9	·	·	81*	-3
COc1ccccc1CCNC(=O)CCC(=O)N1CC2C[C@@H](C1)Cn1c2cccc1=O	19	-1	-1	46*	·	-1
O=C(Cc1ccccc1)N1C[C@H]2[C@@H](c3ccccc31)[C@H](CO)N2Cc1ccccc1	·	·	1	1	·	-1
COC(=O)[C@@H]1[C@@H](CO)[C@@H]2Cn3c(ccc(-c4cncnc4)c3=O)[C@H]1N2S(=O)(=O)c1ccccc1C	·	·	33	1	·	2
Cc1cccc(N=Nc2ccc(N(C)C)cc2)c1	56	49*	-4	2	-110	-1
CCCN1[C@@H]2c3ccc(-c4ccc(F)cc4)c(=O)n3C[C@H]1[C@H](CO)[C@H]2C(=O)OC	·	·	0	-3	·	0
C[C@]12CC[C@H](O)C[C@H]1CC[C@@H]1[C@@H]2CC[C@]2(C)[C@@H](C3=CC(=O)OC3)CC[C@]12O	-71	-1	0	1	?	-3
OC[C@@H]1[C@@H]2c3ccccc3NC[C@@H]2N1Cc1cccnc1	·	·	4	-4	·	0
C/C=C/c1ccc([C@H]2[C@@H](CO)N3CCCCN(C(=O)Cc4ccncc4)C[C@@H]23)cc1	·	·	-2	-2	·	3
C[C@H]1CCC/C=C/C2C[C@H](O)CC2[C@H](O)/C=C/C(=O)O1 (stereo partly drawn)	-80	·	0	-59	·	·
O=C(Cc1ccccc1)N1CCCCN2[C@H](CO)[C@H](c3ccc(C#CC4(O)CCCC4)cc3)[C@@H]2C1	·	·	1	·	·	3
CN1C(=O)C2C[C@@]3(Br)c4ccccc4N(OOSc4ccccc4)[C@H]3N2C(=O)[C@@H]1Cc1ccccc1 (stereo partly drawn)	1	-2	-1	-5	77*	·
CN(C)C(=O)Oc1c(Cl)cc(Cl)c2cccnc12	-2	48*	-1	-8	8	·
O=C(Nc1ccc(Cl)c(Cl)c1)c1ccco1	54	9	-8	60*	-80	12
CNC(C)Cc1ccccc1 (stereo not drawn)	6	3	-2	5	·	-3
Cc1ccc(C(=O)N[C@@H](C)CN2C3=NC[C@@H](Cc4ccccc4)N3C[C@H]2Cc2ccc(O)cc2)cc1Br	·	24	·	·	75*	-4
COc1ccccc1CN1[C@H](CO)[C@H](c2ccccc2)C12CN(C(=O)Cc1ccccc1)C2	·	·	·	·	·	-3
C[C@]12CC[C@H]3[C@@H](CCC4=CC(=O)CC[C@@H]43)[C@@H]1CC[C@@H]2O	-25	-10	-2	-2	·	-1
NNCc1ccccc1	32	13	0	49*!	24	-2
CC(Cc1ccccc1)/[N+]([O-])=C\c1ccc(C(F)(F)F)cc1 (stereo not drawn)	115*	27	0	76*	-33	-2
COc1ccc(/C=C2\C(=O)NC(=S)N(C)C2=O)cc1C	-17	-1	·	·	-6	34*
C=C1C(=O)OC2CC(C)C3C=CC(=O)C3(C)C(O)C12 (stereo not drawn)	-99	·	·	·	·	·
CC1CC(C)(O)CC(C(O)CC2CC(=O)NC(=O)C2)C1=O (stereo not drawn)	·	-6	·	·	98*	2
SMILES	MITF TRPM1 HTS	Wnt bcat act	Cneo AK release	esBAF inh	HIV Env fusion	ERAP1 inh
O=C(O)[C@H]1[C@H](CO)[C@H]2Cn3c(ccc(-c4ccc(F)cc4)c3=O)[C@@H]1N2CC1CCCC1	·	·	·	·	-10[16.7 µM]	1
Cc1cccc(NC(=O)CSc2nnc([C@@H](N)Cc3c[nH]c4ccccc34)o2)c1C	-4	·	-7	9	55*	·
Cc1ccc(Cn2nc(C(=O)Nc3ccc(Br)cc3)cc2C)cc1	38	5	-2	59*	47	0
Cn1cc(C(=O)OCC(=O)Nc2ccccc2)c2ccccc21	7	2	5	-2	·	1
Cc1ccc(C(=O)C2CN(C)CC2C(=O)c2ccc(C)cc2)cc1 (stereo not drawn)	13	·	8	60*	·	·
COC1/C=C/C=C(\C)Cc2cc(O)c(Cl)c(c2)N(C)C(=O)CC(OC(=O)C(C)C)C2(C)OC2C(C)C2CC1(O)NC(=O)O2 (stereo not drawn)	-60	-22	·	·	56*	0
O=C(OCc1ccccc1)N1CCC2CC1c1cc(N3Cc4ccccc4-n4nncc4C3)ccc12 (stereo not drawn)	·	?	-8	77*	-180	0
COC1CC2C=C(C)C=CC=CC(=O)NC(c3ccccc3)CC=CCCC(O)CC(=O)C2=C1O (stereo not drawn)	·	-22	·	·	92*	0
COC(=O)[C@@H]1[C@@H](CO)[C@@H]2Cn3c(ccc(-c4cccc(OC)c4)c3=O)[C@H]1N2C(=O)c1cnccn1	·	·	0	-2	·	4
CC1CCC/C=C/C2CC(O)CC2C(O)/C=C/C(=O)O1 (stereo not drawn)	-84	-32	1	-65	107*	·
COc1ccc(Cc2nccc3cc(OC)c(OC)cc23)cc1OC	-25	-4	-1	-7	57*	-3
CC(C)NS(=O)(=O)c1ccc(OCC(=O)N2CCN(Cc3ccc4c(c3)OCO4)CC2)c(Cl)c1	-17	·	-1	-2	74*	-9
CC12CCC(O)CC1CCC1C2CCC2(C)C(C3=CC(=O)OC3)CCC12O (stereo not drawn)	·	-4	·	·	87*	1
Cc1ccc(N2C(=O)NC(=O)C(CCc3ccccn3)(Cc3ccc(F)cc3)C2=O)cc1 (stereo not drawn)	2	-7	·	·	58*	2
CN1CCN(c2ccc3c(c2)S(=O)(=O)c2ccccc2C3=O)CC1	93*	25	3	-2	-10	·
COC(=O)[C@H]1[C@H](CO)[C@H]2Cn3c(ccc(/C=C/c4ccccc4)c3=O)[C@@H]1N2C(=O)C1CC1	·	·	-1	1	·	0
CC12CCC(O)CC1CCC1C2CCC2(C)C(C3=CC(=O)OC3)C(O)CC12O (stereo not drawn)	·	-25	·	·	74*	-3
